According to ChEMBL document CHEMBL1156778, “Synthesis and structure-activity studies of biphenyl analogues of the tuberculosis drug (6S)-2-nitro-6-{[4-(trifluoromethoxy)benzyl]oxy}-6,7-dihydro-5H-imidazo[2,1-b][1,3]oxazine (PA-824)” (J Med Chem, 2010):
In brackets after ≈: the same amount, converted by molar mass.

Key:
[1] = tested on: Mycobacterium tuberculosis; test: Antitubercular activity against Mycobacterium tuberculosis H37Rv in anaerobic condition after 7 days by low oxygen recovery assay; type: functional; details: 168 h
Vero = test: Cytotoxicity against african green monkey Vero cells after 72 hrs by MTS assay; type: cell-based; details: Chlorocebus sabaeus
Outline: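 VERO cells (CCL-81), 72 h exposure, tetrazolium dye read-out.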

[2] = tested on: Mycobacterium tuberculosis; test: Antitubercular activity against Mycobacterium tuberculosis H37Rv in aerobic condition after 7 days by microplate alamar blue assay; type: functional; details: 168 h
Outline: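 M. tuberculosis H37Rv, replicating culture; 8-day microplate assay with Alamar blue added on day 7 to read growth. […] Mean of at least two independent determinations ± SD.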

[3] = Metabolic stability in pooled human liver microsomes assessed as compound remaining after 1 hr by LC-MS-MS; type: ADME, Microsome; details: read-out: Stability
Outline: (§1)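 Test compound at 1 μM with pooled CD-1 mouse or human liver microsomes (0.5 mg/mL protein) and NADPH-regenerating system (3.3 mM MgCl2, 3.3 mM G6P, 0.4 U/mL G6PD, 1.3 mM NADP+) in 75 mM phosphate, pH 7.4, 0.5% DMSO, 37 °C. Stopped at 0 and 60 min with MeCN containing metoprolol internal standard. LC-MS/MS (ESI, SRM), duplicates. % remaining = 100 × mean peak-area ratio at 60 min / at 0 min.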

[4] = tested on: Mycobacterium tuberculosis; test: Antitubercular activity against Mycobacterium tuberculosis H37Rv infected in BALB/c mouse measured per mouse at 100 mg/kg, po daily for 5 days a week for 3 weeks; type: functional
[5] = tested on: Mycobacterium tuberculosis; test: Antitubercular activity against Mycobacterium tuberculosis H37Rv infected in BALB/c mouse assessed as ratio of lung CFU for compound to lung CFU for PA-824 at 100 mg/kg, po daily for 5 days a week for 3 weeks; type: functional
[6] = Metabolic stability in pooled CD1 mouse liver microsomes assessed as compound remaining after 1 hr by LC-MS-MS; type: ADME, Microsome; details: read-out: Stability; outline: as §1

Row | Structure (SMILES) | MIC [1] [µM] | IC50 (Vero) [µM] | MIC [2] [µM] | remaining at 1 h [3] [%] | CFU [4] | fold change (FC) [5] | remaining at 1 h [6] [%]
1 | O=[N+]([O-])c1cn2c(n1)OC[C@@H](OCc1cccc(-c3cccc(OCCCO)c3)c1)C2 | 2.5 (≈ 1.06 µg/mL) | > 125 | 0.58 (≈ 0.247 µg/mL) |  |  |  | 
2 | O=[N+]([O-])c1cn2c(n1)OC[C@@H](OCc1ccccc1-c1ccc3ccccc3c1)C2 | 3.1 (≈ 1.24 µg/mL) | > 125 | 1.6 (≈ 0.642 µg/mL) |  |  |  | 
3 | O=[N+]([O-])c1cn2c(n1)OC[C@@H](OCc1ccc(-c3ccc(Oc4ccccc4)cc3)cc1)C2 | 2.7 (≈ 1.2 µg/mL) | > 125 | 0.04 (≈ 0.0177 µg/mL) | 22 | 330000 | <0.01 | 48
4 | NC(=O)c1cccc(-c2ccc(CO[C@@H]3COc4nc([N+](=O)[O-])cn4C3)cc2)c1 | 6.7 (≈ 2.64 µg/mL) | > 125 | 2.8 (≈ 1.1 µg/mL) |  |  |  | 
5 | CS(=O)(=O)c1ccc(-c2ccc(CO[C@@H]3COc4nc([N+](=O)[O-])cn4C3)cc2)cc1 | 14 (≈ 6.01 µg/mL) | > 125 | 0.67 (≈ 0.288 µg/mL) |  |  |  | 
6 | Nc1ccc(-c2ccc(CO[C@@H]3COc4nc([N+](=O)[O-])cn4C3)cc2)cc1 | 1.9 (≈ 0.696 µg/mL) | > 125 | 0.49 (≈ 0.18 µg/mL) |  |  |  | 
7 | O=[N+]([O-])c1cn2c(n1)OC[C@@H](OCc1ccc(-c3ccc(Cl)c(C(F)(F)F)c3)cc1)C2 | 1.9 (≈ 0.862 µg/mL) | > 125 | 0.035 (≈ 0.0159 µg/mL) | 92 | 30 | 7.7 | 96
8 | O=[N+]([O-])c1cn2c(n1)OC[C@@H](OCc1ccccc1-c1cccc(OC(F)(F)F)c1)C2 | 6.3 (≈ 2.74 µg/mL) | > 125 | 1.9 (≈ 0.827 µg/mL) |  |  |  | 
9 | N#Cc1ccc(-c2ccccc2CO[C@@H]2COc3nc([N+](=O)[O-])cn3C2)cc1 | 19 (≈ 7.15 µg/mL) | > 125 | 8.4 (≈ 3.16 µg/mL) |  |  |  | 
10 | O=[N+]([O-])c1cn2c(n1)OC[C@@H](OCc1ccccc1-c1ccccc1OC(F)(F)F)C2 | 6.2 (≈ 2.7 µg/mL) | > 125 | 1.2 (≈ 0.522 µg/mL) |  |  |  | 
11 | N#Cc1ccc(-c2ccc(CO[C@@H]3COc4nc([N+](=O)[O-])cn4C3)cc2)cc1 | 0.58 (≈ 0.218 µg/mL) | > 125 | 0.025 (≈ 0.00941 µg/mL) | 95 | 4500 | 3.6 | 58
12 | O=[N+]([O-])c1cn2c(n1)OC[C@@H](OCc1ccccc1-c1ccc(F)cc1)C2 | 3.4 (≈ 1.26 µg/mL) | > 125 | 1.2 (≈ 0.443 µg/mL) |  |  |  | 
13 | O=[N+]([O-])c1cn2c(n1)OC[C@@H](OCc1cccc(-c3ccc(O)cc3)c1)C2 | 5.8 (≈ 2.13 µg/mL) | > 125 | 0.54 (≈ 0.198 µg/mL) |  |  |  | 
14 | O=[N+]([O-])c1cn2c(n1)OC[C@@H](OCc1ccc(-c3ccc(C(F)(F)F)cc3)cc1)C2 | 1.4 (≈ 0.587 µg/mL) | > 125 | 0.03 (≈ 0.0126 µg/mL) | 60 | 1100 | 72 | 85
15 | CC(=O)c1ccc(-c2ccccc2CO[C@@H]2COc3nc([N+](=O)[O-])cn3C2)cc1 | 36 (≈ 14.2 µg/mL) | > 125 | 17 (≈ 6.69 µg/mL) |  |  |  | 
16 | CCOc1ccccc1-c1ccc(CO[C@@H]2COc3nc([N+](=O)[O-])cn3C2)cc1 | 0.82 (≈ 0.324 µg/mL) | > 125 | 0.03 (≈ 0.0119 µg/mL) | 50 | 540000 | 0.15 | 0.2
17 | CN(C)CCOc1cccc(-c2ccc(CO[C@@H]3COc4nc([N+](=O)[O-])cn4C3)cc2)c1 | 18 (≈ 7.89 µg/mL) | > 125 | 1.5 (≈ 0.658 µg/mL) |  |  |  | 
18 | COc1ccc(-c2ccccc2CO[C@@H]2COc3nc([N+](=O)[O-])cn3C2)cc1F | 3.8 (≈ 1.52 µg/mL) | > 125 | 1.8 (≈ 0.719 µg/mL) |  |  |  | 

Row | Structure (SMILES) | MIC [1] [µM] | IC50 (Vero) [µM] | MIC [2] [µM] | remaining at 1 h [3] [%] | CFU [4] | fold change (FC) [5] | remaining at 1 h [6] [%]
19 | NC(=O)c1ccc(-c2ccc(CO[C@@H]3COc4nc([N+](=O)[O-])cn4C3)cc2)cc1 | 15 (≈ 5.92 µg/mL) | > 125 | 2.1 (≈ 0.828 µg/mL) |  |  |  | 
20 | O=[N+]([O-])c1cn2c(n1)OC[C@@H](OCc1ccccc1-c1ccc(OC(F)(F)F)cc1)C2 | 4.3 (≈ 1.87 µg/mL) | > 125 | 2.3 (≈ 1 µg/mL) |  |  |  | 
21 | O=[N+]([O-])c1cn2c(n1)OC[C@@H](OCc1ccc(-c3ccc(O)cc3)cc1)C2 | 4.3 (≈ 1.58 µg/mL) | > 125 | 0.64 (≈ 0.235 µg/mL) |  |  |  | 
22 | O=[N+]([O-])c1cn2c(n1)OC[C@@H](OCc1ccc(-c3ccc(OC(F)(F)F)cc3)cc1)C2 | 1.3 (≈ 0.566 µg/mL) | > 125 | 0.035 (≈ 0.0152 µg/mL) |  | <2 | >205 | 
23 | O=[N+]([O-])c1cn2c(n1)OC[C@@H](OCc1cccc(-c3ccc(OCCCN4CCOCC4)cc3)c1)C2 | 11 (≈ 5.44 µg/mL) | > 125 | 0.69 (≈ 0.341 µg/mL) |  |  |  | 
24 | O=[N+]([O-])c1cn2c(n1)OC[C@@H](OCc1ccc(-c3ccc(OC(F)(F)F)c(Cl)c3)cc1)C2 | 0.9 (≈ 0.423 µg/mL) | > 125 | 0.03 (≈ 0.0141 µg/mL) | 90 | 6.4 | 281 | 84
25 | CSc1ccc(-c2ccccc2CO[C@@H]2COc3nc([N+](=O)[O-])cn3C2)cc1 | 3.4 (≈ 1.35 µg/mL) | > 125 | 1.3 (≈ 0.517 µg/mL) |  |  |  | 
26 | O=[N+]([O-])c1cn2c(n1)OC[C@@H](OCc1ccc(-c3ccc(F)cc3)cc1)C2 | 1.4 (≈ 0.517 µg/mL) | > 125 | 0.015 (≈ 0.00554 µg/mL) | 75 | 5400 | 3 | 55
27 | N#Cc1cccc(-c2ccccc2CO[C@@H]2COc3nc([N+](=O)[O-])cn3C2)c1 | 8.2 (≈ 3.09 µg/mL) | > 125 | 0.8 (≈ 0.301 µg/mL) |  |  |  | 
28 | O=[N+]([O-])c1cn2c(n1)OC[C@@H](OCc1ccc(-c3ccc(Cl)c(OC(F)F)c3)cc1)C2 | 1.1 (≈ 0.497 µg/mL) | > 125 | 0.03 (≈ 0.0136 µg/mL) | 83 | 150 | 10 | 86
29 | O=[N+]([O-])c1cn2c(n1)OC[C@@H](OCc1ccccc1-c1ccccc1)C2 | 2.5 (≈ 0.878 µg/mL) | > 125 | 0.64 (≈ 0.225 µg/mL) |  |  |  | 
30 | O=[N+]([O-])c1cn2c(n1)OC[C@@H](OCc1ccc(-c3ccc(C(F)(F)F)cc3Cl)cc1)C2 | 1.4 (≈ 0.635 µg/mL) | > 125 | 0.03 (≈ 0.0136 µg/mL) | 92 | 540 | 7.2 | 93
31 | O=[N+]([O-])c1cn2c(n1)OC[C@@H](OCc1ccc(-c3ccc(OC(F)(F)F)c(F)c3)cc1)C2 | 0.34 (≈ 0.154 µg/mL) | > 125 | 0.03 (≈ 0.0136 µg/mL) | 93 | 4.3 | 419 | 86
32 | O=[N+]([O-])c1cn2c(n1)OC[C@@H](OCc1ccc(-c3ccc(OCCO)cc3)cc1)C2 | 3.3 (≈ 1.36 µg/mL) | > 125 | 0.55 (≈ 0.226 µg/mL) |  |  |  | 
33 | O=[N+]([O-])c1cn2c(n1)OC[C@@H](OCc1cccc(-c3cccc(OCCCN4CCOCC4)c3)c1)C2 | 11 (≈ 5.44 µg/mL) | > 125 | 1.4 (≈ 0.692 µg/mL) |  |  |  | 
34 | CC(=O)c1ccc(-c2ccc(CO[C@@H]3COc4nc([N+](=O)[O-])cn4C3)cc2)cc1 | 0.73 (≈ 0.287 µg/mL) | > 125 | 0.04 (≈ 0.0157 µg/mL) | 36 | 110000 | <0.01 | 70
35 | O=[N+]([O-])c1cn2c(n1)OC[C@@H](OCc1ccc(OC(F)(F)F)cc1)C2 [PRETOMANID] | 2.6 (≈ 0.934 µg/mL) | > 125 | 0.5 (≈ 0.18 µg/mL) | 82 |  | 1 | 
